In ChEMBL document CHEMBL2169743, “Identification of novel 2-((1-(benzyl(2-hydroxy-2-phenylethyl)amino)-1-oxo-3-phenylpropan-2-yl)carbamoyl)benzoic acid analogues as BMP-2 stimulators” (J Med Chem, 2012):
Activity calls are given as the source filed them. No cut-off for these calls is given here.

Key:
Calvarial osteoblast [1] = experiment: Osteogenic activity in Sprague-Dawley rat calvarial osteoblasts assessed as BMP-2 level at 1000 nM after 48 hrs by ELISA relative to control; type: functional
Calvarial osteoblast [2] = experiment: Osteogenic activity in Sprague-Dawley rat calvarial osteoblasts assessed as BMP-2 level at 100 nM after 48 hrs by ELISA relative to control; type: functional
Calvarial osteoblast [3] = experiment: Osteogenic activity in Sprague-Dawley rat calvarial osteoblasts assessed as BMP-2 level at 10 nM after 48 hrs by ELISA relative to control; type: functional
Calvarial osteoblast [4] = experiment: Osteogenic activity in Sprague-Dawley rat calvarial osteoblasts assessed as BMP-2 level at 1 nM after 48 hrs by ELISA relative to control; type: functional
Calvarial osteoblast [5] = experiment: Osteogenic activity in Sprague-Dawley rat calvarial osteoblasts assessed as BMP-2 level at 0.1 nM after 48 hrs by ELISA relative to control; type: functional
MC3T3-E1 [6] = experiment: Inhibition of 20S proteasome in mouse MC3T3-E1 cells at 100 nM after 48 hrs by Bradford assay; type: cell-based
How it was run: (§1)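 MC3T3-E1 cells seeded at 2 × 10⁶/well and treated for 48 h. Lysed in HEPES pH 7.5/EDTA/NaCl/1% Triton X-100 on ice; protein measured by Bradford. 10 μg lysate incubated with fluorogenic 20S proteasome substrate for 1 h at 37 °C in the dark, fluorescence read at 380/460 nm. Lactacystin 25 μM as reference. Mean ± SEM, three independent experiments.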

MC3T3-E1 [7] = experiment: Inhibition of 20S proteasome in mouse MC3T3-E1 cells after 48 hrs by Bradford assay; type: cell-based; how it was run: as §1
Rattus norvegicus [8] = experiment: Toxicity in Sprague-Dawley rat assessed as effect on cuspid valve BMP-7 mRNA expression at 1 to 5 mg/kg/day after 2 weeks by qPCR analysis relative to vehicle-treated control; type: organism-based; details: in vivo, 336 h
Rattus norvegicus [9] = experiment: Toxicity in Sprague-Dawley rat assessed as effect on cuspid valve BMP-4 mRNA expression at 1 to 5 mg/kg/day after 2 weeks by qPCR analysis relative to vehicle-treated control; type: organism-based; details: in vivo, 336 h
Rattus norvegicus [10] = experiment: Toxicity in Sprague-Dawley rat assessed as effect on cuspid valve BMP-2 mRNA expression at 1 to 5 mg/kg/day after 2 weeks by qPCR analysis relative to vehicle-treated control; type: organism-based; details: in vivo, 336 h
Rattus norvegicus [11] = experiment: Toxicity in Sprague-Dawley rat assessed as effect on aorta BMP-7 mRNA expression at 1 to 5 mg/kg/day after 2 weeks by qPCR analysis relative to vehicle-treated control; type: organism-based; details: in vivo, 336 h
Rattus norvegicus [12] = experiment: Toxicity in Sprague-Dawley rat assessed as effect on aorta BMP-4 mRNA expression at 1 to 5 mg/kg/day after 2 weeks by qPCR analysis relative to vehicle-treated control; type: organism-based; details: in vivo, 336 h
Rattus norvegicus [13] = experiment: Toxicity in Sprague-Dawley rat assessed as effect on aorta BMP-2 mRNA expression at 1 to 5 mg/kg/day after 2 weeks by qPCR analysis relative to vehicle-treated control; type: organism-based; details: in vivo, 336 h
Rattus norvegicus [14] = experiment: Osteogenic activity in Sprague-Dawley rat femur drill-hole fracture model assessed as decrease in structure model index at 1 to 5 mg/kg/day after 2 weeks by micro-CT method relative to vehicle-treated control; type: functional, organism-based
How it was run: (§2)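 Same rat femoral drill-hole model: 10 rats/group, 1.0 or 5.0 mg·kg⁻¹·day⁻¹ or gum acacia vehicle for 2 weeks starting the day after injury. Femurs taken at autopsy; μCT of the drill-hole gives BV/TV, Tb.N, Tb.Th, Tb.Sp, Conn.Dens and SMI. Mean ± SEM.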

Rattus norvegicus [15] = experiment: Osteogenic activity in Sprague-Dawley rat femur drill-hole fracture model assessed as decrease in trabecular spacing at 1 to 5 mg/kg/day after 2 weeks by micro-CT method relative to vehicle-treated control; type: functional, organism-based; how it was run: as §2
Rattus norvegicus [16] = experiment: Osteogenic activity in Sprague-Dawley rat femur drill-hole fracture model assessed as increase in connection density at 1 to 5 mg/kg/day after 2 weeks by micro-CT method relative to vehicle-treated control; type: functional, organism-based; how it was run: as §2
Rattus norvegicus [17] = experiment: Osteogenic activity in Sprague-Dawley rat femur drill-hole fracture model assessed as increase in trabecular thickness at 1 to 5 mg/kg/day after 2 weeks by micro-CT method relative to vehicle-treated control; type: functional, organism-based; how it was run: as §2
Rattus norvegicus [18] = experiment: Osteogenic activity in Sprague-Dawley rat femur drill-hole fracture model assessed as increase in trabecular number at 1 to 5 mg/kg/day after 2 weeks by micro-CT method relative to vehicle-treated control; type: functional, organism-based; how it was run: as §2
Rattus norvegicus [19] = experiment: Osteogenic activity in Sprague-Dawley rat femur drill-hole fracture model assessed as increase in bone volume/trabecular volume at 1 to 5 mg/kg/day after 2 weeks by micro-CT method relative to vehicle-treated control; type: functional, organism-based; how it was run: as §2
Rattus norvegicus [20] = experiment: Osteogenic activity in Sprague-Dawley rat femur drill-hole fracture model assessed as bone formation at 5 mg/kg/day after 2 weeks by calcein labeling-based confocal microscopy relative to vehicle-treated control; type: functional
How it was run: (§3)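 Bilateral femoral diaphysis drill-hole (0.8 mm bit, 2 cm above knee) in rats, 10 per group. Daily dosing at 1.0 or 5.0 mg·kg⁻¹·day⁻¹, or gum acacia/water vehicle, from the day after injury for 2 weeks. Calcein 20 mg/kg i.p. given 2 days before autopsy. Acrylic-embedded 50 μm sections imaged by confocal microscopy; calcein intensity quantified. Mean ± SEM.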

Rattus norvegicus [21] = experiment: Osteogenic activity in Sprague-Dawley rat femur drill-hole fracture model assessed as bone formation at 1 mg/kg/day after 2 weeks by calcein labeling-based confocal microscopy relative to vehicle-treated control; type: functional; how it was run: as §3
Rattus norvegicus [22] = organism: Rattus norvegicus; experiment: Osteogenic activity in Sprague-Dawley rat femur drill-hole fracture model assessed as increase in osteoblast formation after 2 weeks by calcein labeling-based confocal microscopy relative to vehicle-treated control; type: functional, organism-based; how it was run: as §3
Rattus norvegicus [23] = organism: Rattus norvegicus; experiment: Osteogenic activity in Sprague-Dawley rat femur drill-hole fracture model assessed as increase in callus regeneration after 2 weeks by calcein labeling-based confocal microscopy relative to vehicle-treated control; type: functional, organism-based; how it was run: as §3
Rattus norvegicus [24] = organism: Rattus norvegicus; experiment: Osteogenic activity in Sprague-Dawley rat femur drill-hole fracture model assessed as increase in osteoblast recruitment after 2 weeks by calcein labeling-based confocal microscopy relative to vehicle-treated control; type: functional, organism-based; how it was run: as §3
Calvarial osteoblast [25] = experiment: Induction of […] mRNA expression in Sprague-Dawley rat calvarial osteoblasts at 10 nM after 72 hrs by qPCR analysis in presence of noggin; type: functional, cell-based
How it was run: (§4)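 Rat calvarial osteoblasts treated for 72 h with 10 nM compound, 100 ng/mL BMP-2 and 50 ng/mL noggin, alone or combined. Runx-2 and osteocalcin mRNA measured by qPCR. Data are mean ± SEM from three independent experiments.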

Calvarial osteoblast [26] = experiment: Induction of Runx-2 mRNA expression in Sprague-Dawley rat calvarial osteoblasts at 10 nM after 72 hrs by qPCR analysis in presence of noggin; type: functional, cell-based; how it was run: as §4
Calvarial osteoblast [27] = experiment: Induction of type 1 collagen mRNA expression in Sprague-Dawley rat calvarial osteoblasts at 10 nM by qPCR analysis; type: functional, cell-based; details: TDE = time-dependent effect
How it was run: (§5)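 Primary calvarial osteoblasts from pooled 1–2-day-old Sprague–Dawley rat pups (both sexes), released by sequential Dispase/collagenase P digestion at 37 °C. Cells kept in osteoblast differentiation medium with 10 nM compound or vehicle and sampled at several time points (24 h up to 72 h) for qPCR. Results given as fold change, mean ± SEM, triplicate.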

Calvarial osteoblast [28] = experiment: Induction of […] mRNA expression in Sprague-Dawley rat calvarial osteoblasts at 10 nM by qPCR analysis; type: functional, cell-based; details: TDE = time-dependent effect; how it was run: as §5
Calvarial osteoblast [29] = experiment: Induction of BMP-2 mRNA expression in Sprague-Dawley rat calvarial osteoblasts at 10 nM by qPCR analysis; type: functional, cell-based; details: TDE = time-dependent effect; how it was run: as §5
Calvarial osteoblast [30] = experiment: Induction of Runx mRNA expression in Sprague-Dawley rat calvarial osteoblasts at 10 nM by qPCR analysis; type: functional, cell-based; details: TDE = time-dependent effect; how it was run: as §5
Calvarial osteoblast [31] = experiment: Induction of mineralization in Sprague-Dawley rat calvarial osteoblasts assessed as increase of mineralized nodule formation at 10 nM after 21 days by Alizarin Red S staining relative to vehicle-treated control; type: functional, cell-based
How it was run: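 Rat calvarial osteoblasts grown to 80% confluence, then plated at 25 000 cells/well in differentiation medium (growth medium plus 50 μg/mL ascorbic acid and […]) with 10 nM compound or vehicle. Medium changed every other day for 21 days. Cells fixed in 4% paraformaldehyde and stained with 40 mM Alizarin Red S (pH 4.5). Dye extracted with 10% acetic acid at 85 °C, neutralized, OD 405 nm read.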

Calvarial osteoblast [32] = experiment: Osteogenic activity in Sprague-Dawley rat calvarial osteoblasts assessed as BMP-2 mRNA expression at 0.1 to 1000 nM after 48 hrs by qPCR analysis relative to control; type: functional, cell-based

Cc1ccc(S(=O)(=O)OC(CNC(=O)C(Cc2ccccc2)NC(=O)c2ccccc2C(=O)O)c2ccccc2)cc1 (stereo not drawn)
Activity (Calvarial osteoblast [1]): 104%
Activity (Calvarial osteoblast [2]): 114.88%
Activity (Calvarial osteoblast [3]): 111.78%
Activity (Calvarial osteoblast [4]): 131.75%
Activity (Calvarial osteoblast [5]): 119%

Cc1ccc(S(=O)(=O)OC(CN(Cc2ccccc2)C(=O)C(Cc2ccccc2)NC(=O)c2ccccc2C(=O)O)c2ccccc2)cc1 (stereo not drawn)
Activity (Calvarial osteoblast [1]): 111%
Activity (Calvarial osteoblast [2]): 98.7%
Activity (Calvarial osteoblast [3]): 109.39%
Activity (Calvarial osteoblast [4]): 141.67%
Activity (Calvarial osteoblast [5]): 122%

O=C(O)c1ccccc1C(=O)NC(Cc1ccccc1)C(=O)N(Cc1ccccc1)CC(O)c1ccccc1 (stereo not drawn)
inhibition (MC3T3-E1 [6]): inactive
inhibition (MC3T3-E1 [7]): Dose-dependent effect
Activity (Rattus norvegicus [8]): Non-toxic
Activity (Rattus norvegicus [9]): Non-toxic
Activity (Rattus norvegicus [10]): Non-toxic
Activity (Rattus norvegicus [11]): Non-toxic
Activity (Rattus norvegicus [12]): Non-toxic
Activity (Rattus norvegicus [13]): Non-toxic
Activity (Rattus norvegicus [14]): Active
Activity (Rattus norvegicus [15]): Active
Activity (Rattus norvegicus [16]): Active
Activity (Rattus norvegicus [17]): Active
Activity (Rattus norvegicus [18]): Active
Activity (Rattus norvegicus [19]): Active
fold change (FC) (Rattus norvegicus [20]): 3.12
fold change (FC) (Rattus norvegicus [21]): 2.16
Activity (Rattus norvegicus [22]): Dose-dependent effect
Activity (Rattus norvegicus [23]): Dose-dependent effect
Activity (Rattus norvegicus [24]): Dose-dependent effect
Activity (Calvarial osteoblast [25]): inactive
Activity (Calvarial osteoblast [26]): inactive
Activity (Calvarial osteoblast [27]): tde
Activity (Calvarial osteoblast [28]): tde
Activity (Calvarial osteoblast [29]): tde
Activity (Calvarial osteoblast [30]): tde
Activity (Calvarial osteoblast [31]): Active
Activity (Calvarial osteoblast [32]): Active
Activity (Calvarial osteoblast [1]): 133%
Activity (Calvarial osteoblast [2]): 137.2%
Activity (Calvarial osteoblast [3]): 155.6%
Activity (Calvarial osteoblast [4]): 159.5%
Activity (Calvarial osteoblast [5]): 140%

CC(=O)OC(CN(Cc1ccccc1)C(=O)C(Cc1ccccc1)NC(=O)c1ccccc1C(=O)O)c1ccccc1 (stereo not drawn)
Activity (Calvarial osteoblast [1]): 100.6%
Activity (Calvarial osteoblast [2]): 98.76%
Activity (Calvarial osteoblast [3]): 83.45%
Activity (Calvarial osteoblast [4]): 89.49%
Activity (Calvarial osteoblast [5]): 88.7%

O=C(O)c1ccccc1C(=O)NC(Cc1ccccc1)C(=O)NCCc1ccccc1 (stereo not drawn)
Activity (Calvarial osteoblast [32]): Active
Activity (Calvarial osteoblast [1]): 132%
Activity (Calvarial osteoblast [2]): 166.11%
Activity (Calvarial osteoblast [3]): 114.24%
Activity (Calvarial osteoblast [4]): 122.8%
Activity (Calvarial osteoblast [5]): 111%

N#CC(CN(Cc1ccccc1)C(=O)C(Cc1ccccc1)NC(=O)c1ccccc1C(=O)O)c1ccccc1 (stereo not drawn)
Activity (Calvarial osteoblast [1]): 92.6%
Activity (Calvarial osteoblast [2]): 96.69%
Activity (Calvarial osteoblast [3]): 89.28%
Activity (Calvarial osteoblast [4]): 97.35%
Activity (Calvarial osteoblast [5]): 83.6%

O=C(O)c1ccccc1C(=O)NC(Cc1ccccc1)C(=O)N(Cc1ccccc1)CC(OCc1ccccc1)c1ccccc1 (stereo not drawn)
Activity (Calvarial osteoblast [1]): 92.6%
Activity (Calvarial osteoblast [2]): 103.27%
Activity (Calvarial osteoblast [3]): 98.34%
Activity (Calvarial osteoblast [4]): 100.66%
Activity (Calvarial osteoblast [5]): 89.8%

CC(=O)OC(CNC(=O)C(Cc1ccccc1)NC(=O)c1ccccc1C(=O)O)c1ccccc1 (stereo not drawn)
Activity (Calvarial osteoblast [1]): 103%
Activity (Calvarial osteoblast [2]): 96.03%
Activity (Calvarial osteoblast [3]): 98.33%
Activity (Calvarial osteoblast [4]): 98.67%
Activity (Calvarial osteoblast [5]): 106%

O=C(O)c1ccccc1C(=O)NC(Cc1ccccc1)C(=O)NCC(OCc1ccccc1)c1ccccc1 (stereo not drawn)
Activity (Calvarial osteoblast [1]): 93.6%
Activity (Calvarial osteoblast [2]): 117.2%
Activity (Calvarial osteoblast [3]): 101.32%
Activity (Calvarial osteoblast [4]): 107.27%
Activity (Calvarial osteoblast [5]): 87.8%

O=C(OC(CN(Cc1ccccc1)C(=O)C(Cc1ccccc1)NC(=O)c1ccccc1C(=O)O)c1ccccc1)c1ccccc1 (stereo not drawn)
Activity (Calvarial osteoblast [1]): 112%
Activity (Calvarial osteoblast [2]): 103.15%
Activity (Calvarial osteoblast [3]): 103.15%
Activity (Calvarial osteoblast [4]): 107.69%
Activity (Calvarial osteoblast [5]): 98.4%
